Measurements from different studies.
Lines come from different studies, so protocols differ. Converted amounts (≈) assume the structure as drawn.

SMILES	tested on	test	system	setting	quantity	value
NC(=S)c1ccc(Cn2c(=S)[nH]c3ccc(Cl)cc3c2=O)cn1	Mycobacterium tuberculosis	microbial growth	H37RV	–	MIC90	> 100 µM
O=C(Nc1ccc(Cl)cc1)Nc1cccc(-c2cn(Cc3ccc(Br)cc3)nn2)c1	Huh-7	cell growth or viability, CCK-8	–	50 µM, 72 h	viability	13.1%
O=c1c2nc(Cl)ccc2[nH]c(=S)n1Cc1cccnc1	Mycobacterium tuberculosis	microbial growth	H37RV	–	MIC90	> 100 µM
Cc1ccc(CCNc2cc(-c3ccccn3)nc3cc(Br)nn23)cc1	Mycobacterium tuberculosis	microbial growth	H37RV	–	MIC	25 µM (≈ 10.2 µg/mL)
COCCC(c1cccnc1)n1c(=S)[nH]c2ccc(Cl)cc2c1=O (stereo not shown)	Mycobacterium tuberculosis	microbial growth	H37RV	–	MIC90	> 100 µM
CCCCN(CCCC)C(=N)CC(O)c1cc2c(F)cc(F)cc2c2cc(C(F)(F)F)ccc12 (stereo not shown)	HepG2	cell growth or viability, neutral red	–	24 h	IC50	16.6 µM
Cc1cccc(NC(=O)c2sc3nc(-c4ccco4)cc(C(F)(F)F)c3c2N)c1C	HepG2	cell growth or viability	–	72 h	IC50	> 100 µM
N=C(CC(O)c1cc2c(F)cc(F)cc2c2cc(C(F)(F)F)ccc12)Nc1ccc(Br)c(F)c1 (stereo not shown)	HepG2	cell growth or viability, neutral red	–	24 h	IC50	28.2 µM
COc1ccc(-c2cc(C(F)(F)F)c3c(N)c(C(=O)N4CCCCC4)sc3n2)cc1	HepG2	cell growth or viability	–	72 h	IC50	> 100 µM
N=C(CC(O)c1cc2c(F)cc(F)cc2c2cc(C(F)(F)F)ccc12)NC1CC(F)(F)C1 (stereo not shown)	HepG2	cell growth or viability, neutral red	–	24 h	IC50	7.2 µM
NC(=O)c1cc2[nH]c(=S)n(Cc3cccnc3)c(=O)c2cc1Cl	Mycobacterium tuberculosis	microbial growth	H37RV	–	MIC90	7.1 µM (≈ 2.46 µg/mL)
N#Cc1ccc(NC(=N)CC(O)c2cc3c(F)cc(F)cc3c3cc(C(F)(F)F)ccc23)cc1 (stereo not shown)	HepG2	cell growth or viability, neutral red	–	24 h	IC50	> 25 µM
CCCc1ccc(CNc2cc(-c3ccccn3)nc3nncn23)cc1	Mycobacterium tuberculosis	microbial growth	H37RV	–	MIC	> 100 µM
COc1ccc(-c2cc(C(F)(F)F)c3c(N)c(C(=O)NC4COC4)sc3n2)cc1	HepG2	cell growth or viability	–	72 h	IC50	> 100 µM
COc1ccc(CCNc2cc(-c3ccccn3)nc3cc(Br)nn23)cc1	Mycobacterium tuberculosis	microbial growth	H37RV	–	MIC	23 µM (≈ 9.76 µg/mL)
COc1ccc(-c2cc(C(F)(F)F)c3c(N)c(C(=O)NC(C)C4CCCCC4)sc3n2)cc1 (stereo not shown)	HepG2	cell growth or viability	–	72 h	IC50	> 100 µM
N=C(CC(O)c1cc2c(F)cc(F)cc2c2cc(C(F)(F)F)ccc12)Nc1cccc(F)c1 (stereo not shown)	HepG2	cell growth or viability, neutral red	–	24 h	IC50	11.4 µM
CCC(NC(=O)c1sc2nc(-c3ccc(OC)cc3)cc(C(F)(F)F)c2c1N)c1ccccc1 (stereo not shown)	HepG2	cell growth or viability	–	72 h	IC50	> 100 µM
O=c1c2cc(Cl)ccc2[nH]c(=S)n1Cc1ccc(-c2ccccc2)nc1	Mycobacterium tuberculosis	microbial growth	H37RV	–	MIC90	> 100 µM
Cc1cccc(NC(=O)c2sc3nc(-c4cccs4)cc(C(F)(F)F)c3c2N)c1C	HepG2	cell growth or viability	–	72 h	IC50	> 100 µM
Cc1nnc2nc(-c3ccccn3)cc(NCCc3ccc(Cl)cc3)n12	Mycobacterium tuberculosis	microbial growth	H37RV	5 days	MIC	17 to 50 µM (≈ 6.2 to 18.2 µg/mL)
CC(C)C(=O)OCc1cc2[nH]c(=S)n(Cc3cncc(C#N)c3)c(=O)c2cc1Cl	Mycobacterium tuberculosis	microbial growth	H37RV	–	MIC90	5.52 µM (≈ 2.37 µg/mL)
COCCNC(=O)c1sc2nc(-c3ccc(OC)cc3)cc(C(F)(F)F)c2c1N	HepG2	cell growth or viability	–	72 h	IC50	> 100 µM
O=c1c2cc(Cl)ccc2[nH]c(=S)n1Cc1ccc(-c2nnn[nH]2)nc1	Mycobacterium tuberculosis	microbial growth	H37RV	–	MIC90	87.4 µM (≈ 32.5 µg/mL)
COC1CN(C(=O)c2sc3ncccc3c2N)C1	Mycobacterium tuberculosis	microbial growth	H37RV	–	IC50	> 100 µM
